TNF necrop inh: inhibitors of TNF-alpha induced necroptosis in Jurkat FADD-/- cells; Jurkat FADD-/- TNF necroptosis rescue, ATP luminescence, 24 h; 0 = TNF only, 100 = no-TNF cells; activation (protection from cell death), % at 10 µM; actives 0.068% (n = 220,000); AID 463075;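 active = activation, meaning protection from cell death, of at least 50% relative to plate controls; inactive = activation below 50%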;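 note: necroptosis triggered by 40 ng/mL TNF-alpha added together with compound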
S1P4 antagonist: blocks the human S1P4 receptor; O95977; S1P4-expressing cells, antagonist mode, reporter read-out; inhibition, % at 4.98 µM; actives 0.26% (n = 220,000); AID 1510; in the data active = inhibition above about 29%;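 note: 0% = wells stimulated with agonist and 100% = vehicle wells without agonist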
Target sequence (O95977 whole entry, looked up): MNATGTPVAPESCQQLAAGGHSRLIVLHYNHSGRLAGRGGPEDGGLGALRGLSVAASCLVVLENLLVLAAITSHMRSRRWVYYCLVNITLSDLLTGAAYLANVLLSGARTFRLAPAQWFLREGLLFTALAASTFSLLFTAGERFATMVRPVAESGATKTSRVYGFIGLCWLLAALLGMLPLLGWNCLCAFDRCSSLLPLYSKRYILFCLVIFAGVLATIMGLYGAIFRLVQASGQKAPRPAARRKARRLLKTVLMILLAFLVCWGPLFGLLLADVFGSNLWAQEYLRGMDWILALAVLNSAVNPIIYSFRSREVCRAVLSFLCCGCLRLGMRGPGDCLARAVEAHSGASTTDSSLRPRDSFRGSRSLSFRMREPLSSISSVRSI
Tb hexokinase: T. brucei hexokinase 1 inhibition | recombinant TbHK1, G6PDH-coupled NADH A340 | inhibition, % at 10 µM | AID 1430 | actives 0.11% (n = 220,000);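 active = inhibition of 50% or more in the single-dose primary screen; inactive = inhibition below 50%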
S1P4 ag: activates the human S1P4 receptor; O95977; S1P4-expressing cell line, agonist reporter assay; activation, % at 4.98 µM; actives 0.35% (n = 220,000); in the data active = activation above about 11%;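 note: 0% = DMSO vehicle and 100% = reference agonist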
Dynein transport: blocks dynein driven cargo transport along microtubules; AID 1381; z-score, hits read low; 3617.4 mouse cells, GR-EGFP nuclear translocation imaging; test concentration mostly 20 µM; stimulated with dexamethasone, 1 µM; stronger effect = lower value; actives 0.47% (n = 220,000);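 active = plate z-score of nuclear minus cytoplasmic receptor signal below a set negative limit, without overly bright fluorescence or cell loss, cut at about -3.5 in these data, passing the limit was not always enough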;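 note: z-score of nuclear minus cytoplasmic ring GR-EGFP intensity difference per well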
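Medium: Induction medium lacking tetracycline, stripped serum | Probe or stimulus: 1.0 µM final dexamethasone stimulus | Schedule: 48 h induction, then 1 h compound, then 30 min agonist, 37 °C | Signal: Automated 10x imaging of fixed Hoechst-stained cells | Evaluation: Per-cell GR-EGFP intensity, nucleus versus surrounding cytoplasmic ring, well-averaged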
L929 necroptosis: blocks zVAD induced death of L929 cells; actives 0.38% (n = 220,000); L929 zVAD necroptosis rescue, ATP luminescence, 24 h; with zVAD 60 µM; viability rescue, % at 10 µM;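 active = activation, scaled between plate controls, above about 75%, limit read from the data; inactive = activation under that limit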;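 note: 0% = zVAD with DMSO and 100% = DMSO alone without zVAD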
S1P4 ag conf: confirmation of human S1P4 receptor agonists; S1P4 agonist cell-based reporter assay; actives 7% (n = 740); shares compounds with S1P4 ag; activation, % at 4.98 µM; in the data active = activation above about 12%;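 note: 0% = vehicle and 100% = full reference agonist response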
S1P1 agonist: counter-screen for S1P4 agonists: agonists of human S1P1 | shares compounds with S1P4 ag | S1P1 agonist cell-based assay, activation | activation, % at 4.98 µM | actives 4% (n = 740) | AID 1563; in the data active = activation above about 21%;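 note: 0% = vehicle wells and 100% = reference agonist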
Numbers without * were called inactive; · = not tested or not shown. This is a sample that favours compounds with a hit; in the whole collection about 1.5% have one here.

SMILES	TNF necrop inh	S1P4 antagonist	Tb hexokinase	S1P4 ag	Dynein transport	L929 necroptosis	S1P4 ag conf	S1P1 agonist
COCCNC(=O)c1ccccc1NC(=O)c1cccc([N+](=O)[O-])c1C	1	-4	2	1	0.45	1	·	·
CCOc1ccc(NC(=O)Nc2cccn(Cc3ccccc3)c2=O)cc1	-4	-10	-9	38*	0.98	0	-1	0
COc1ccc(F)cc1C(=O)C1CCCN(C(=O)c2cccc(N(C)C)c2)C1 (configuration not stated)	0	-10	7	0	2.6	-1	·	·
Cc1cccc(C)c1Nc1nnc(SCC(=O)c2ccc(Br)s2)s1	1	-13	6	34*	0.17	3	-2	-1
CN(C1=C(N2CCCCC2)C(=O)c2ccccc2C1=O)c1ccccc1	-3	-30	2	12*	-0.67	0	-2	-5
Cc1cc(=S)cc(C)n1CCO	1	-2	-32	11*	2.1	·	-1	1
CCC(C)(C(=O)NC1CCCCC1)N(Cc1cccs1)C(=O)c1ccccn1 (configuration not stated)	1	3	-3	45*	-0.18	1	-2	-1
Cn1c2c(c(=O)c3ccccc31)CCC(C)(C)O2	3	-1	-7	2	-0.87	2	·	·
C#Cc1cccc(-n2nnc(C(C)=O)c2C)c1	4	-2	0	68*	0.18	0	-2	1
COCCNC(=O)Cn1c(=O)n(CCCCCC(=O)Nc2ccccc2)c(=O)c2sccc21	2	1	-1	21*	-0.45	0	-2	-3
Cc1ccc(CNC(=O)CNS(=O)(=O)c2ccc3nc(C)sc3c2)cc1	3	-5	-5	-1	0.068	1	·	·
N=c1c(C(=O)NCc2ccc(F)cc2)cc2c(=O)n3ccccc3nc2n1CC1CCCO1 (configuration not stated)	-3	-31	-4	13*	3.1	-1	14*	8
CC(=O)C1=C(C)NC(SCC(=O)c2ccc(Cl)cc2)=C(C#N)C1c1ccco1 (configuration not stated)	1	6	-2	2	0.83	2	·	·
O=C(O)CCSc1ccccn1	-1	-15	5	1	-0.42	1	·	·
O=C(CCN1C(=O)c2ccccc2C1=O)NC1=NCCS1	0	-13	29	25*	0.084	0	-2	-6
COc1cc2[nH]c3c(N4CCN(c5ccc(Cl)cc5)CC4)ncnc3c2cc1OC	-4	-15	-6	1	-1.7	2	·	·
O=C(O)C1=C(C(=O)Nc2cc(C(F)(F)F)ccc2Cl)CCCC1	-1	5	-5	2	-0.043	4	·	·
CC1=N/C(=C/c2cccnc2)C(=O)O1	1	-4	-7	1	-0.27	4	·	·
Cc1cccc(OC(=O)Cn2c(C(F)(F)F)nc3ccccc32)c1	-2	-12	4	-1	-0.4	0	·	·
COC(=O)c1ccc2c(c1)C(=O)/C(=C/c1ccc(C)cc1)O2	-8	-23	-10	13*	-0.75	1	-1	-2
O=C(CN1C(=O)CSc2ccc(S(=O)(=O)N3CCOCC3)cc21)NCCCN1CCOCC1	1	-3	-3	17*	-0.92	1	-2	-4
O=C(N[C@@H](Cc1ccccc1)C(=O)OCc1ccccc1)c1nc[nH]c1C(=O)NCc1ccccc1	2	5	0	20*	-0.38	1	32*	1
COc1ccccc1Nc1ccc(N)cc1	-11	-13	-8	13*	0.17	3	-2	2
Cc1nn(CC2CC2)c(=O)n1-c1ccc(Oc2ccccc2)cc1	0	11	3	1	-0.0082	2	·	·
COCCNC(=O)c1ccc2c(=O)n(Cc3ccco3)c(SCC(=O)NC3CCCC3)nc2c1	2	2	-8	12*	-1.4	0	-2	-9
SMILES	TNF necrop inh	S1P4 antagonist	Tb hexokinase	S1P4 ag	Dynein transport	L929 necroptosis	S1P4 ag conf	S1P1 agonist
CCC(=O)N/C(N)=N/c1nc(C)c2cc(C)c(C)cc2n1	-12	-8	-12	12*	-0.3	2	-1	-6
CCOC(=O)c1c(NC(=O)Nc2ccc(Cl)cc2)sc(C)c1C	1	0	-7	-1	-0.33	0	·	·
Cc1cccc(NC(=O)C(Cc2ccccc2)n2cccc2)c1 (configuration not stated)	4	-4	-4	-1	-1.3	0	·	·
CCc1nc(SCC(=O)Nc2nnc(CC(C)C)s2)n[nH]1	1	-6	10	-1	0.73	0	·	·
O=C(Nc1ccccc1)Oc1cccc(Br)c1	-1	-4	-9	0	-0.19	-1	·	·
CN(Cc1ccccc1)c1nnc(N)s1	1	-10	0	13*	-0.73	·	-1	-8
CCN(CC(=O)Nc1ccc(N2CCOCC2)cc1)C(=O)c1ccc(C(F)(F)F)cc1	0	0	0	-2	-0.8	-1	·	·
Cn1cc(CC(=O)NCCN2CCOCC2)c2ccccc21	-1	-16	0	0	-0.48	0	·	·
CCOC(=O)c1c(NC(=O)COC(=O)c2cc(OC)c(OC)cc2[N+](=O)[O-])sc(C)c1C	2	-8	4	17*	-0.19	1	-1	2
O=C(COC(=O)CCSc1ccccc1)Nc1ccc(F)cc1Cl	2	-13	34	31*	0.018	0	-2	-1
O=c1cc(CSc2nc(NCc3ccccc3)c3ccccc3n2)nc2ccc(Cl)cn12	5	-18	-7	28*	0.14	1	-2	-4
CSc1ncccc1C(=O)OCC(=O)Nc1ccc(S(=O)(=O)N2CCCC2)cc1	2	-15	-2	58*	-0.019	1	-2	2
CCOC(=O)C1(Cc2ccc(Cl)cc2)CCN(C(=O)CCc2ccncc2)CC1	2	-3	-7	19*	1.2	-1	-1	0
O=C(Nc1ccnc(-c2cccnc2)n1)c1cccs1	0	5	-2	0	-0.3	10	·	·
CNC(=O)c1c(NC(=O)c2cccc(N3C(=O)CCC3=O)c2)sc2c1CCCC2	1	11	-14	2	-1.2	1	·	·
Cc1cccc(Nc2ncnc3c2cnn3C)c1	2	-25	1	0	-0.42	62	·	·
O=C(Nc1ccc2oc(-c3ccncc3)nc2c1)c1ccc(F)cc1	-2	-11	-12	20*	-0.53	8	-2	0
